Experimental findings from ChEMBL document CHEMBL3414449, “DUPA conjugation of a cytotoxic indenoisoquinoline topoisomerase I inhibitor for selective prostate cancer cell targeting” (J Med Chem, 2015) are described below.

Series [1] relates to CWR22R. As to the kind of experiment: Cytotoxicity against human 22Rv1 cells after 2 hrs by [3H]thymidine incorporation assay. The format is functional, cell-based. The essentials: (§1)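 22RV1 cells seeded at 50 000/well and grown to monolayer over 24–48 h. Drug pulse in fresh medium at 37 °C for 2 h or 24 h, then washed and chased 66 h. Labelled with 3H-thymidine (1 mCi/mL) for 4 h, TCA-precipitated, NaOH-solubilized and scintillation counted. IC50 from % incorporation vs log concentration.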

Series [2] has as its system Mus musculus. As to the kind of experiment: Toxicity in human 22Rv1 cells xenografted nu/nu mouse at 2 umol/kg, ip administered as single dose on alternative days, 3 days/week for 3 weeks. Particulars: in vivo. The format is organism-based, CWR22R. The method, boiled down:
(§2)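 Male nu/nu mice, 5–6 weeks old, given 2 × 10^6 22RV1 cells in 20% HC Matrigel in the right shoulder. Dosing began at tumor ~100 mm3, 5 mice/group, ip in sterile saline (100 μL). Tumors measured by caliper every 2–3 days, volume = 0.5 × L × W2. Body weight recorded at each dosing. Live mice counted per dose. Untreated controls got saline.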
In general terms: Xenograft models place foreign cells or tissue in a host animal.

For series [3], the system named is CWR22R. The experiment in a line: Cytotoxicity against human 22Rv1 cells after 24 hrs by [3H]thymidine incorporation assay. The format is functional, cell-based. The method, boiled down:
as §1
In general terms: Dividing cells build labelled thymidine or BrdU into new DNA.

The subject of series [4] is Mus musculus. The experiment in a line: Toxicity in human 22Rv1 cells xenografted nu/nu mouse assessed as induction of mouse death at 2 umol/kg, ip administered as single dose on alternative days, 3 days/week for 3 weeks. Format: organism-based, CWR22R. The following applies: in vivo. The essentials: as §2
The test system of series [5] is CWR22R. The experiment in a line: Antitumor activity against human 22Rv1 cells xenografted in nu/nu mouse assessed as regression of tumor growth at 2 umol/kg, ip administered as single dose on alternative days, 3 days/week for 3 weeks co-administered with 100 fold excess dose of DUPA-Aoc-Phe-Phe-Dap-Asp-Cys reagent. Format: functional, organism-based. The method, boiled down:
as §2

For series [6], the system named is Mus musculus. As to the kind of experiment: Toxicity in human 22Rv1 cells xenografted nu/nu mouse assessed as effect on body weight at 2 umol/kg, ip administered as single dose on alternative days, 3 days/week for 3 weeks. The format is organism-based, CWR22R. Particulars: in vivo. The essentials: as §2
Series [7] deals with CWR22R. As to the kind of experiment: Antitumor activity against human 22Rv1 cells xenografted in nu/nu mouse assessed as reduction in tumor mass at 2 umol/kg, ip administered as single dose on alternative days, 3 days/week for 3 weeks by hematoxylin and eosin staining. Format: functional, organism-based.
For series [8], the system named is CWR22R. As to the kind of experiment: Antitumor activity against human 22Rv1 cells xenografted in nu/nu mouse assessed as regression of tumor growth at 2 umol/kg, ip administered as single dose on alternative days, 3 days/week for 3 weeks. The format is functional, organism-based. The essentials: as §2
The target in series [9] is Glutamate carboxypeptidase 2 (Homo sapiens, UniProt Q04609). As to the kind of experiment: Inhibition of PSMA (unknown origin).

Structures are written as SMILES. pIC50: −log10 of the molar value. Activity calls are given as the source filed them. No cut-off for these calls is given here.

Chain of Glutamate carboxypeptidase 2 (Q04609 whole entry): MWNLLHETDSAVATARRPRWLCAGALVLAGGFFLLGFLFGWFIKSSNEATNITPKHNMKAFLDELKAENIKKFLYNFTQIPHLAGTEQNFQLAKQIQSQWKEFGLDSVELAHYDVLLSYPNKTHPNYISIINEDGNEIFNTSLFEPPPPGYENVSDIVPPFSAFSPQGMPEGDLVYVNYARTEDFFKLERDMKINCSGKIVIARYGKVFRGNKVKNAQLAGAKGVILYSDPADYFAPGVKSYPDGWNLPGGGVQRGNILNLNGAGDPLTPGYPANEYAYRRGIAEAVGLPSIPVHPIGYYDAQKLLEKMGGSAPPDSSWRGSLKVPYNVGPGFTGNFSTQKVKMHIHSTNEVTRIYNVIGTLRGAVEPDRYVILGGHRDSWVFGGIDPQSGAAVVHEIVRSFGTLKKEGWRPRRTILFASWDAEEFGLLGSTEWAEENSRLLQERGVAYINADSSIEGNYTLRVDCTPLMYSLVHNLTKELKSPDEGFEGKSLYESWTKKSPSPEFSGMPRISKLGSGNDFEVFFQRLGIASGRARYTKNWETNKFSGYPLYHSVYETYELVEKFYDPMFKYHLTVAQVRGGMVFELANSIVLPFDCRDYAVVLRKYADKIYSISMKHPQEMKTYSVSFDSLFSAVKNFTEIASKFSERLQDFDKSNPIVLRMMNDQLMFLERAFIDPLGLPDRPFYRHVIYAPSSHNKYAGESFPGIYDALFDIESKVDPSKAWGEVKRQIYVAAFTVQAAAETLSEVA

Turning to `COc1cc2c3c(n(CCCN4CCOCC4)c(=O)c2cc1OC)-c1cc(OC)c(OC(=O)OCCSSC[C@H](NC(=O)[C@H](CC(=O)O)NC(=O)[C@@H](N)CNC(=O)[C@H](Cc2ccccc2)NC(=O)[C@H](Cc2ccccc2)NC(=O)CCCCCCCNC(=O)CC[C@H](NC(=O)N[C@@H](CCC(=O)O)C(=O)O)C(=O)O)C(=O)O)cc1C3=O`, the IC50 entry with CWR22R [1] (cwr22r) was “Not Active”. Further, the Activity result with Mus musculus [2], in the series with Mus musculus [4] and in the series with Mus musculus [6] was “Non-toxic” throughout. The compound also gave a pIC50 with CWR22R [3] of 7.94. Moreover, the outcome in the series with CWR22R [5] was inactive. Besides, the result in the series on CWR22R [7] and in the series on CWR22R [8] was Active.

With `COc1cc2c(cc1O)C(=O)c1c-2n(CCCN2CCOCC2)c(=O)c2cc(OC)c(OC)cc12`, the pIC50 in the series with CWR22R [1] (Homo sapiens, 22Rv1, read-out: IC50) was 8.70. The Activity entry with Mus musculus [2] is on record as “Toxic”; in the series with Mus musculus [4], “Toxic”; with Mus musculus [6], “Non-toxic”. The result in the series with CWR22R [8] was Active.

The compound `O=C(O)CC[C@H](NC(=O)N[C@@H](CCC(=O)O)C(=O)O)C(=O)O` showed a pIC50 in series [9] of 7.33.

What is called pIC50 is −log10 of the IC50, conventionally taken in molar units.
